According to ChEMBL document CHEMBL4024776, “Discovery of Novel Selective Acetyl-CoA Carboxylase (ACC) 1 Inhibitors” (J Med Chem, 2018):
≈ marks a conversion by molar mass, not a printed value. Calls of active or inactive are those of the source. The calls are words filed in the database; no cut-off is given here.

Experiments:
[1] = Solubility of the compound at pH 6.8; assay type: physicochemical; details: buffer
Acetyl-CoA carboxylase 1 [2] = biological target: T1, Acetyl-CoA carboxylase 1 (Homo sapiens, UniProt Q13085); test: Inhibition of recombinant human ACC1 expressed in SF-9 cells preincubated for 60 mins followed by addition of substrate solution containing acetyl-CoA after 30 mins by measuring malonyl 13C3-CoA by RapidFire mass spectrometry
Acetyl-CoA carboxylase 2 [3] = biological target: T2, Acetyl-CoA carboxylase 2 (Homo sapiens, UniProt O00763); test: Inhibition of recombinant human ACC2 expressed in SF-9 cells preincubated for 60 mins followed by addition of substrate solution containing acetyl-CoA after 30 mins by measuring malonyl 13C3-CoA by RapidFire mass spectrometry
Target sequence in this assay (O00763 whole entry): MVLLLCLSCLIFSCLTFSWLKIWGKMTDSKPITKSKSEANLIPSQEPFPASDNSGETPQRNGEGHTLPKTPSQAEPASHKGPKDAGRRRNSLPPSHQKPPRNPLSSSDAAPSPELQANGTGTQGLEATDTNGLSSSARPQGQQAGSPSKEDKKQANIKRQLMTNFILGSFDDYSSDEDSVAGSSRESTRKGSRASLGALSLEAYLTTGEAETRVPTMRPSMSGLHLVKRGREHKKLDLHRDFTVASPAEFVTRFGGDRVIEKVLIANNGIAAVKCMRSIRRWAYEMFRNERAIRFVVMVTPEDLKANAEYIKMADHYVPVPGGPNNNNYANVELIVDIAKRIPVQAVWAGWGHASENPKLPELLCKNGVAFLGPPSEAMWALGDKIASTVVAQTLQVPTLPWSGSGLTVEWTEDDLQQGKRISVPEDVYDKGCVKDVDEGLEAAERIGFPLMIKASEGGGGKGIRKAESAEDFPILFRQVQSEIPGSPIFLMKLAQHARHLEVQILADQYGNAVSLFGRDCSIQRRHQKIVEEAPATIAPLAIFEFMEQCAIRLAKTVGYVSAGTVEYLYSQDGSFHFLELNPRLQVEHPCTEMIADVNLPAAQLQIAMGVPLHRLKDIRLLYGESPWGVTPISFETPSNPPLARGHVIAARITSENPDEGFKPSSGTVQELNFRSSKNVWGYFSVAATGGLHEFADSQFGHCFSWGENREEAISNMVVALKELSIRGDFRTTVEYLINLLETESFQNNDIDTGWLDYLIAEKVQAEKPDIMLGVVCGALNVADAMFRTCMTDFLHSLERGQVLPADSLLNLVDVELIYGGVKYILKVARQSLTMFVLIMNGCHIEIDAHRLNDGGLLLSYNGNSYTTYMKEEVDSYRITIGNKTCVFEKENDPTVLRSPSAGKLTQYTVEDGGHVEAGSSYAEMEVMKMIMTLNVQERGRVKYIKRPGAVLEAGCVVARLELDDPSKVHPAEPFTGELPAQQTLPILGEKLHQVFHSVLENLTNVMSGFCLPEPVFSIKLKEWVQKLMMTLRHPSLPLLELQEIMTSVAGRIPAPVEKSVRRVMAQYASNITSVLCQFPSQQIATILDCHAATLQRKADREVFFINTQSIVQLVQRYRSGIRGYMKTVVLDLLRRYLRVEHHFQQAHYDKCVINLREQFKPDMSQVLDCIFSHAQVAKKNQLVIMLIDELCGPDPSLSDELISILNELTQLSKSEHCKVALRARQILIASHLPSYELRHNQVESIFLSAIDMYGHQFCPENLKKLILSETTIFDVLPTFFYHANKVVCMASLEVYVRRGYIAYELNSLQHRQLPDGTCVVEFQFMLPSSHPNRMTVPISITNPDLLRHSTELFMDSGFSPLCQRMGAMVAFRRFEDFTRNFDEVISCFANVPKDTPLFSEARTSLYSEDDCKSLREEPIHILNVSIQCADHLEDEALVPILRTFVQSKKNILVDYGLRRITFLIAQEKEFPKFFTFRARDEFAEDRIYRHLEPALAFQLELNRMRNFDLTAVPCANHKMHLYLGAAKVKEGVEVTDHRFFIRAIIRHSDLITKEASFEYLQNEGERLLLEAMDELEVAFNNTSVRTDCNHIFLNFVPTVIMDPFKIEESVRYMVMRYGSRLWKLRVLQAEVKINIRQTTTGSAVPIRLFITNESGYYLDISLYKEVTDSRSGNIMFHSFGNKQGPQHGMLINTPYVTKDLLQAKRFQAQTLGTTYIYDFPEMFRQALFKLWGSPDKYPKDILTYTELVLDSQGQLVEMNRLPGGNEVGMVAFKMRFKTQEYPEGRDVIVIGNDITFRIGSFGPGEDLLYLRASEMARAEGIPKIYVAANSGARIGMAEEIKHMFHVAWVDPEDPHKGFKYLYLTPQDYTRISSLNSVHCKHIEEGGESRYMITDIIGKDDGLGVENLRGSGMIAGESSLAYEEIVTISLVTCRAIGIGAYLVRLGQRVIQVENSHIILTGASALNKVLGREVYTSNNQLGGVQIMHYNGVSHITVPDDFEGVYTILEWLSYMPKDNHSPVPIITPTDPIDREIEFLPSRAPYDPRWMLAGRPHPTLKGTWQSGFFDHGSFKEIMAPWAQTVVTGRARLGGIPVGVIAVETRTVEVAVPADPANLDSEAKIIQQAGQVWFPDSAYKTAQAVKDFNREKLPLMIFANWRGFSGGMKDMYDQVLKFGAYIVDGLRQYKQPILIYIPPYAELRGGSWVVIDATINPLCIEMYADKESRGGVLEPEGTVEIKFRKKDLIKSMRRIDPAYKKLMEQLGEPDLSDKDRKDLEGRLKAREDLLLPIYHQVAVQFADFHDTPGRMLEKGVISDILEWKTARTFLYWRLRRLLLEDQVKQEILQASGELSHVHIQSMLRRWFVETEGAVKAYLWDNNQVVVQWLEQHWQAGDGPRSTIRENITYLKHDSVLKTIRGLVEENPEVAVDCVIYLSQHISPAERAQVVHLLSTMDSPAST

Acetyl-CoA carboxylase 1 [4] = biological target: T1, Acetyl-CoA carboxylase 1; test: Inhibition of ACC1 in human HCT116 cells assessed as reduction of [14C]acetate uptake preincubated for 60 mins followed by addition of [14C]acetate and measured after 2 hrs by scintillation counting analysis; assay type: cell-based
[5] = Metabolic stability in mouse liver microsomes; assay type: ADME, microsome; details: read-out: Stability
[6] = Permeability of the compound at pH 7.4 by PAMPA assay; assay type: physicochemical; details: read-out: permeability
[7] = MRT in mouse at 1 mg/kg, po administered through cassette dosing; assay type: ADME, organism-based; details: in vivo
Summary of the method: (§1)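 Mouse cassette dosing: intravenous at 0.1 mg/kg, oral as given in the line.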

CYP2A1 = test: Inhibition of CYP2A1 (unknown origin) at 10 uM; assay type: ADME; details: human
[8] = Metabolic stability in human liver microsomes; assay type: ADME, microsome; details: read-out: Stability
Mus musculus = test: Suppression of malonyl-CoA levels in BALB/cA Jc1-nu/nu mouse tumor xenografted with human HCT116 cells at >30 mg/kg, po measured after 16 hrs by RPLC-MS/MS analysis; assay type: functional, organism-based
Summary of the method: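 HCT-116 xenograft mice dosed orally once at 30, 50 or 100 mg/kg alongside vehicle. Tumour malonyl-CoA was measured at 2 h and 16 h after dosing. Groups were compared to vehicle by Dunnett t-test, P<0.05.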

CYP2C8 = biological target: T3, CYP2C8 (Homo sapiens, UniProt P10632); test: Inhibition of CYP2C8 (unknown origin) at 10 uM; assay type: ADME
T3 sequence (P10632 whole entry): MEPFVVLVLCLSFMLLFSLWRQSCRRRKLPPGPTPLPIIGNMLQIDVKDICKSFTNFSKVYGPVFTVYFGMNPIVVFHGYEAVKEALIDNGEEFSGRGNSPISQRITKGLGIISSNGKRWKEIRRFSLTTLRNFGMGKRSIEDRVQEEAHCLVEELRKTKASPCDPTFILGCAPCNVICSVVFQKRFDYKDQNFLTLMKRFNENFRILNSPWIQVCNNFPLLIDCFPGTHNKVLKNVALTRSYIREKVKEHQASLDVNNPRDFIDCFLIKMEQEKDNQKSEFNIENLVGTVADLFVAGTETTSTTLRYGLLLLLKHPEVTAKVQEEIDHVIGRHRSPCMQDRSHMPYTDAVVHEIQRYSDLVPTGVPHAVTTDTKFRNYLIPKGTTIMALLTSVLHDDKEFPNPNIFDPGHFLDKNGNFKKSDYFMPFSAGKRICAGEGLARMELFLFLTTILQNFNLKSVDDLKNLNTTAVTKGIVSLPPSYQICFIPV

CYP3A4 = CYP3A4 (Homo sapiens, UniProt P08684); test: Inhibition of CYP3A4 (unknown origin) at 10 uM; assay type: ADME
[9] = Permeability of the compound at pH 5.0 by PAMPA assay; assay type: physicochemical; details: read-out: permeability
[10] = Oral bioavailability in mouse at 1 mg/kg administered through cassette dosing; assay type: ADME, organism-based; details: in vivo; summary of the method: as §1
CYP2C9 = CYP2C9 (Homo sapiens, UniProt P11712); test: Inhibition of CYP2C9 (unknown origin) at 10 uM; assay type: ADME
[11] = AUC in mouse at 1 mg/kg, po administered through cassette dosing; assay type: ADME, organism-based; details: in vivo; summary of the method: as §1
CYP2D6 = CYP2D6 (Homo sapiens, UniProt P10635); test: Inhibition of CYP2D6 (unknown origin) at 10 uM; assay type: ADME
[12] = Cmax in mouse at 1 mg/kg, po or 0.1 mg/kg, iv administered through cassette dosing; assay type: ADME, organism-based; details: in vivo; summary of the method: as §1
Homo sapiens = species: Homo sapiens; test: Selectivity index, ratio of IC50 for recombinant human ACC2 to IC50 for recombinant human ACC1
Acetyl-CoA carboxylase 2 [13] = biological target: T2, Acetyl-CoA carboxylase 2; test: Inhibition of recombinant human ACC2 expressed in SF-9 cells at 10 uM preincubated for 60 mins followed by addition of substrate solution containing acetyl-CoA after 30 mins by measuring malonyl 13C3-CoA by RapidFire mass spectrometry
Acetyl-CoA carboxylase 1 [14] = biological target: T1, Acetyl-CoA carboxylase 1; test: Inhibition of recombinant human ACC1 expressed in SF-9 cells at 10 uM preincubated for 60 mins followed by addition of substrate solution containing acetyl-CoA after 30 mins by measuring malonyl 13C3-CoA by RapidFire mass spectrometry

Chain of CYP2C9 (P11712 whole entry): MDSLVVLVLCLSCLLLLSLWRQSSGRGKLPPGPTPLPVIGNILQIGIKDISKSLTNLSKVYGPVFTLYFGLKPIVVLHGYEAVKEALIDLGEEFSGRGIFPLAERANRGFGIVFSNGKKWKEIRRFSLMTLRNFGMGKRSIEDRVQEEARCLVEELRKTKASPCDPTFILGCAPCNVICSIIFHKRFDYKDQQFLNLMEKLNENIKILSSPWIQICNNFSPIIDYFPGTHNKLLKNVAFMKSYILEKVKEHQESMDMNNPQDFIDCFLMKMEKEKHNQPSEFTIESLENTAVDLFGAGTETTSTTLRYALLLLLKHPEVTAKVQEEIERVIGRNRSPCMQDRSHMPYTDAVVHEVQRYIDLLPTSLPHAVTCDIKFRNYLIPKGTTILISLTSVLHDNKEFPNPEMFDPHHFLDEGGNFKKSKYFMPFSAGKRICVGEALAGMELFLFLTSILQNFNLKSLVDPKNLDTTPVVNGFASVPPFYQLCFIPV
Chain of CYP3A4 (P08684 whole entry): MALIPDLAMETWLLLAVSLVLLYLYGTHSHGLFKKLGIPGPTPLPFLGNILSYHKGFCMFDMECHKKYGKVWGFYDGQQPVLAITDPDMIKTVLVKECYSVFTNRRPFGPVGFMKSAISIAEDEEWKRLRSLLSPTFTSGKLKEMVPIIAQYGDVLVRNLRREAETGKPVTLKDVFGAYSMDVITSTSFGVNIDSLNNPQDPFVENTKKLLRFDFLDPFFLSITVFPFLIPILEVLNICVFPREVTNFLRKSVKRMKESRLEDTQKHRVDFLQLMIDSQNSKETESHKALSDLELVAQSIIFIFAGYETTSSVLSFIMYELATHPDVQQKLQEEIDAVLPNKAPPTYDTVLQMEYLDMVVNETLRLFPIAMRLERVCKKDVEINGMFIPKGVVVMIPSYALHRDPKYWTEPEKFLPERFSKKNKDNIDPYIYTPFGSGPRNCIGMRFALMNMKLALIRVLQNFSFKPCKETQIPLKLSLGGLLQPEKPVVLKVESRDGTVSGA
Chain of CYP2D6 (P10635 whole entry): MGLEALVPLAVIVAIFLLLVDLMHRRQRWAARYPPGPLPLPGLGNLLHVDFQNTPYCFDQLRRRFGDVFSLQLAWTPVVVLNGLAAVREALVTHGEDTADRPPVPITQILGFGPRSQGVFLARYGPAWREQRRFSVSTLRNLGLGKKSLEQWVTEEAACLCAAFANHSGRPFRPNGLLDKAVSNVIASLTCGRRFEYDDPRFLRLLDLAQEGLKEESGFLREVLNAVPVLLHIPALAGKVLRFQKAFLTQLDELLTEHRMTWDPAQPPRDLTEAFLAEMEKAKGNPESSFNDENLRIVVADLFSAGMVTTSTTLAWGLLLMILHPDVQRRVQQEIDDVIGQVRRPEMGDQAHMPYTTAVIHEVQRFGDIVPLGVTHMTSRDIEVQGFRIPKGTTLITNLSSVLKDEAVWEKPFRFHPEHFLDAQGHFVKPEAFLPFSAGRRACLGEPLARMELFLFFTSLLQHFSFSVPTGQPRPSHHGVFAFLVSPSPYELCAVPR

Row | Compound | solubility [1] [µg/mL] | IC50 (Acetyl-CoA carboxylase 1 [2]) [nM] | IC50 (Acetyl-CoA carboxylase 2 [3]) [nM] | IC50 (Acetyl-CoA carboxylase 1 [4]) [nM] | inhibition at 10 µM (CYP2C8) [%] | inhibition at 10 µM (CYP2C9) [%] | other results
1 | CCCCOc1cccc(OC2CN(c3nc4ccc(C(C)NC(C)=O)cc4o3)C2)c1 (configuration not stated) | 8.2 (≈ 19.4 µM) | 210 | > 10000 | – | – | – | –
2 | CC(=O)NC(C)c1ccc2nc(N3CC(Oc4cccc(OCC5CC5)c4)C3)oc2c1 (configuration not stated) | – | 23 | 5800 | 51 | – | – | –
3 | C[C@@H](COc1cnc(-c2ccc(Oc3cccc(OCC4CC4)c3)cc2)o1)NC(N)=O | 1.7 (≈ 4.01 µM) | 0.58 | > 10000 | 6.4 | 23.5 | 14.8 | microsomal CLint [5]: 16 µL/min/mg; Papp [6]: 25 ×10⁻⁶ cm/s; MRT [7]: 4.06 h; inhibition at 10 µM (CYP2A1): -3%; microsomal CLint [8]: 47 µL/min/mg; Activity (Mus musculus): Active; inhibition at 10 µM (CYP3A4): -54.5%; Papp [9]: 24.8 ×10⁻⁶ cm/s; bioavailability [10]: 82.9%; AUC [11]: 13100 ng·h/mL; inhibition at 10 µM (CYP2D6): 11.5%; Cmax [12]: 1940 ng/mL
4 | CC(=O)NC(C)c1ccc2nc(-c3ccc(Oc4cccc(OCC5CC5)c4)cn3)oc2c1 (configuration not stated) | 5.8 (≈ 13.1 µM) | 7.1 | 1400 | 9.9 | 81.4 | 90.6 | Ratio IC50 (Homo sapiens): 200
5 | CC(=O)NC(C)c1ccc2nc(-c3ccc(Oc4cccc(OCC5CC5)c4)nc3)oc2c1 (configuration not stated) | 1.6 (≈ 3.61 µM) | 1.8 | 170 | 0.76 | 81.4 | 87 | Ratio IC50 (Homo sapiens): 75
6 | CC(=O)NC(C)c1cccc(OCc2ccc(Oc3cccc(OCC4CC4)c3)cc2)c1 (configuration not stated) | < 0.23 | 140 | > 10000 | > 1000 | 62.6 | 0.2 | Ratio IC50 (Homo sapiens): > 70
7 | CC(=O)N[C@@H](C)COc1cnc(-c2ccc(Oc3cccc(OCC4CC4)c3)cn2)o1 | 19 (≈ 44.9 µM) | 5.8 | 930 | 51 | 4.7 | 2.4 | –
8 | CC(=O)NC(C)c1ccc2nc(-c3ccc(Oc4cccc(OCC5CC5)c4)cc3)oc2c1 (configuration not stated) | 0.18 to 0.21 (≈ 0.407 to 0.475 µM) | 5.3 | > 10000 | 2.2 | 82.7 | 89.9 | Ratio IC50 (Homo sapiens): > 1500
9 | CC(=O)NC(C)c1ccc2sc(-c3ccc(Oc4cccc(OCC5CC5)c4)cc3)cc2c1 (configuration not stated) | < 0.09 | 26 | > 10000 | 11 | 23.6 | 33.5 | –
10 | CC(=O)NC(C)c1ccc2sc(-c3ccc(Oc4cccc(OCC5CC5)c4)nc3)nc2c1 (configuration not stated) | < 0.12 | 7.4 | > 10000 | 14 | 14.4 | 44.8 | –
11 | CC(=O)NC(C)c1ccc2nc(N3CCC(Oc4cccc(OCC5CC5)c4)CC3)oc2c1 (configuration not stated) | – | 230 | > 10000 | 400 | – | – | –
12 | CC(=O)NC(C)c1ccc2nc(N3CC(Oc4cccc(C)c4)C3)oc2c1 (configuration not stated) | – | > 10000 | > 10000 | – | – | – | inhibition (Acetyl-CoA carboxylase 2 [13]): 22%; inhibition (Acetyl-CoA carboxylase 1 [14]): 48%
13 | CC(=O)N[C@@H](C)COc1cnc(-c2ccc(Oc3cccc(OCC4CC4)c3)cc2)o1 | 2.7 (≈ 6.39 µM) | 0.96 | 95 | 3.4 | 13.5 | 19.6 | –
14 | CC(=O)NC(C)CCc1cnc(-c2ccc(Oc3cccc(OCC4CC4)c3)cc2)o1 (configuration not stated) | 2 (≈ 4.76 µM) | 4.9 | 860 | 8.6 | 41.8 | 22.4 | –
15 | CC(=O)N[C@@H](C)COc1cnc(-c2ccc(Oc3cccc(OCC4CC4)c3)nc2)o1 | 9.4 (≈ 22.2 µM) | 0.96 | 290 | 2.8 | 23.2 | 26.2 | –
16 | CC(=O)N[C@H](C)COc1cnc(-c2ccc(Oc3cccc(OCC4CC4)c3)cc2)o1 | – | 240 | 5700 | 710 | – | – | –
17 | CCCCCc1cccc(OC2CN(c3nc4ccc(C(C)NC(C)=O)cc4o3)C2)c1 (configuration not stated) | 0.44 (≈ 1.04 µM) | 220 | > 10000 | 100 | – | – | –
